Data as given in ChEMBL document CHEMBL1275288, “Effect of milrinone analogues on intracellular calcium increase in single living H9C2 cardiac cells” (Eur J Med Chem, 2010).

Experiments:
[1] = system: H9c2; test: Increase in cytoplasmic intracellular calcium level in differentiated rat H9c2 cells depolarized through 60 mM KCl application in presence of extracellular calcium assessed as cells that prolonged KCl-dependent intracellular [Ca2+] transient at 10 uM by Fura-2-AM dye based epifluorescent microscopy; type: functional
Method in brief: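 Differentiated H9C2 cardiomyocytes (10 nM retinoic acid daily, 1% FCS) loaded with Fura 2-AM for 40 min, then 15 min at 37 °C in NES. Depolarized with 60 mM KCl in NES with extracellular Ca2+. 10 µM compound given within 30 s after start of the KCl-dependent plateau. Ratio imaging at 340/380 nm excitation, 510 nm emission. Scored as percent of tested cells (n per compound) with prolonged transient.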

[2] = system: H9c2; test: Toxicity against undifferentiated rat H9c2 cells assessed as reduction in cell viability at 100 uM after 24 hrs by MTT assay; type: cell-based; settings: h9c2, 24 h
Method in brief: (§1)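 H9C2 rat embryonic ventricular cell line, grown subconfluent in DMEM-F12 with 10% heat-inactivated FBS; differentiated cells obtained in 1% FCS medium with 10 nM retinoic acid added daily with medium renewal. Cells, undifferentiated or differentiated, exposed 24 h to 10 nM, 1, 10 or 100 µM compound; viability by MTT reduction to formazan, optical density at 570 nm, expressed as percent of control.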

[3] = system: H9c2; test: Cytotoxicity against differentiated rat H9c2 cells assessed as reduction in cell viability at 10 nM after 24 hrs by MTT assay; type: cell-based; settings: h9c2, 24 h, 0.01 µM; method in brief: as §1
[4] = system: H9c2; test: Cytotoxicity against differentiated rat H9c2 cells assessed as reduction in cell viability at 10 uM after 24 hrs by MTT assay; type: cell-based; settings: h9c2, 24 h; method in brief: as §1
[5] = system: H9c2; test: Cytotoxicity against differentiated rat H9c2 cells assessed as reduction in cell viability at 100 uM after 24 hrs by MTT assay; type: cell-based; settings: h9c2, 24 h; method in brief: as §1
[6] = system: H9c2; test: Cytotoxicity against differentiated rat H9c2 cells assessed as reduction in cell viability at 1 uM after 24 hsr by MTT assay; type: cell-based; settings: h9c2, 1 µM; method in brief: as §1
[7] = system: H9c2; test: Increase in cytoplasmic intracellular calcium level in differentiated rat H9c2 cells at 10 uM by Fura-2-AM dye based epifluorescent microscopy; type: functional
Method in brief: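 Retinoic acid (10 nM, daily)-differentiated H9C2 cells loaded 40 min with Fura 2-AM, washed in NES, held 15 min at 37 °C for dye de-esterification. Cells stimulated directly with 10 µM compound; single living cells imaged by epifluorescence microscopy, excitation 340/380 nm, emission 510 nm, whole-cell fluorescence ratio. Minimum 10, maximum 25 cells per compound; percentage of cells showing basal [Ca2+]i increase.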

SMILES | Activity [1] | Activity [2] | Activity [3] | Activity [4] | Activity [5] | Activity [6] | Activity [7]
Cc1[nH]c(=O)c(C#N)cc1C(=O)NCc1ccccc1 | 40% | 20% | 90% | 75% | – | – | –
CCC(NC(=O)c1cc(C#N)c(=O)[nH]c1C)c1ccccc1 (centres undefined) | 30% | 50% | 90% | 75% | 50% | 90% | –
Cc1[nH]c(=O)c(C#N)cc1-c1ccncc1 [MILRINONE] | 50% | – | 90% | 75% | 50% | 90% | –
Cc1[nH]c(=O)c(C#N)cc1C(=O)O | 0% | – | – | – | – | – | –
CCOC(=O)N1CCC(NC(=O)c2cc(C#N)c(=O)[nH]c2C)CC1 | 25% | 20% | 90% | 75% | 50% | 90% | –
CCOC(=O)c1cc(C#N)c(=O)[nH]c1C | 0% | – | – | – | – | – | –
Cc1[nH]c(=O)c(C#N)cc1C(=O)NC(C)c1ccccc1 (centres undefined) | 0% | – | – | – | – | – | –
Cc1[nH]c(=O)c(C#N)cc1C(=O)OCCSc1ccccn1 | 0% | – | – | – | – | – | –
Cc1[nH]c(=O)c(C#N)cc1C(=O)OCCSc1nc2ccccc2s1 | 0% | – | – | – | – | – | –
Cc1[nH]c(=O)c(C#N)cc1C(=O)OCc1ccccc1 | 0% | – | – | – | – | – | –
Cc1ccc(C#N)c(=O)[nH]1 | 45% | 50% | 90% | 75% | 50% | 90% | 78%
